Assay outcomes from PubChem BioAssay.
Most compounds without a hit are left out; they make up all but 2.1% or so of the library.
CCR6 antagonist: blocks CCL20-driven beta-arrestin recruitment at human CCR6. P51684. CHO-K1 CCR6 PathHunter beta-arrestin, luminescence, CCL20-stimulated. inhibition, % at 20 µM. 0.49% of 340,000 active;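 active means compounds whose inhibition of the agonist-driven luminescence signal at 20 µM reaches about 50%, limit read from the data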;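 further: cells stimulated with CCL20 at 14 nM final; plate controls were DMSO with CCL20 for no effect and DMSO without agonist for full effect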
APJ agonist: activates the human apelin receptor APJ. P35414. CHO-K1 APJ PathHunter beta-arrestin, luminescence; 0% DMSO wells, 100% apelin. activation, % at 20 µM. 0.11% of 330,000 active;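 active means activation more than six SD over the plate average, tested at 20 µM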;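 further: 0% = DMSO alone and 100% = apelin-13 at 10 nM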
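Assay system – PathHunter CHO-K1 APJ (AGTRL-1) beta-arrestin reporter cells · Compound – one dose, 20 µM compound, 1% DMSO · Timing – compound 90 min 25 °C, reagent 1 h · Measured by – luminescence from split beta-galactosidase complementation, Galacton Star/Emerald II substrate · Measure – beta-arrestin recruitment to APJ as agonist activity, luminescent signal · Benchmarks – DMSO vs Apelin-13 10 nM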
APJ antagonist: APJ receptor antagonism | P35414 | CHO-K1 APJ beta-arrestin complementation, luminescence | inhibition, % at 20 µM | 0.32% of 330,000 active;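 active means inhibition above about 40% at 20 µM, limit read from the data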;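 further: cells challenged with 10 nM apelin-13 agonist together with compound; plate controls were apelin-13 plus DMSO wells for no effect and DMSO wells lacking apelin-13 for full effect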
m5-HT2A agonist: activates the mouse 5-HT2A serotonin receptor | P35363 | CHO-K1 mHTR2A beta-arrestin complementation, luminescence; percent of 30 µM serotonin response | activation, % at 7.6 µM | 0.66% of 360,000 active | AID 624169;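 active means activation above a run cutoff, the mean activation of all tested compounds plus 3 SD, cut at about 14% in these data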;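 further: 0% = plate median of compound wells and 100% = 30 µM serotonin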
Target sequence (P35363 whole entry, looked up): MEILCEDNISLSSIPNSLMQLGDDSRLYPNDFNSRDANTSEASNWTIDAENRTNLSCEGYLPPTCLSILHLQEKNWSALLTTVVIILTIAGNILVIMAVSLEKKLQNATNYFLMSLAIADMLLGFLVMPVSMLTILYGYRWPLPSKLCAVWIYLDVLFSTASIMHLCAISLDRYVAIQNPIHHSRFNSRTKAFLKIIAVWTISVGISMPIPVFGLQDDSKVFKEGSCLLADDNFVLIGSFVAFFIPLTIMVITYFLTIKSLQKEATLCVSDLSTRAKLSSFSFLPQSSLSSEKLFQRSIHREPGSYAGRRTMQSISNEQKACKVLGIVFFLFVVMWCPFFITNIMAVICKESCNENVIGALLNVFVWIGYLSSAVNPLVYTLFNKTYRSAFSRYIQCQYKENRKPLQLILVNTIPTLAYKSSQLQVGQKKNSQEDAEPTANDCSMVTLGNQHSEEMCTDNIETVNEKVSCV
CXCR6 block: blocks human CXCR6 beta-arrestin recruitment; 0.36% of 360,000 active; CHO-K1 PathHunter CXCR6 beta-arrestin, luminescence; O00574; inhibition, % at 20 µM; in the data active means inhibition above about 34%, passing the limit was not always enough;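 further: antagonist mode with CXCL16 agonist at 10 nM final; 0% = 10 nM CXCL16 with DMSO and 100% = unstimulated wells without agonist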
EBI2 antag: EBI2 (human) antagonism. P32249. EBI2 beta-arrestin recruitment, luminescence, 7a,25-OHC stimulated. inhibition, % at 5 µM. 0.81% of 360,000 active. AID 651636; in the data active means inhibition above about 38%;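 further: enzyme fragment complementation signal reports receptor beta-arrestin coupling in cells; 0% = agonist plus DMSO wells and 100% = wells without agonist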
EBI2 antag conf: EBI2 (human) antagonism, single concentration confirmation | shares compounds with EBI2 antag | EBI2 beta-arrestin luminescence, 7a,25-OHC antagonism | inhibition, % at 5 µM | 29% of 2,400 active | AID 651997;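 active means inhibition of at least 50%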
EBI2 agonist: activates EBI2, counter-screen for EBI2 antagonists; shares compounds with EBI2 antag; EBI2-expressing cells, agonist mode, luminescence, 60 min; 0% vehicle, 100% 7α,25-dihydroxycholesterol control; activation, % at 5 µM; 2,400 tested, under 10 active; AID 652000;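 active means activation of at least 50%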
bGal counter: inhibits E. coli beta-galactosidase, counter-screen for EBI2 antagonists. inhibition, % at 5 µM. shares compounds with EBI2 antag. purified beta-galactosidase, luminescent Galacton Star, 15 min. 1% of 2,400 active;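 active means replicate-average signal at least 3 plate SD below neutral wells, shown as high inhibition, flagging enzyme-inhibiting false positives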;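 further: 0% = DMSO wells with enzyme and 100% = wells lacking enzyme; higher means stronger loss of beta-gal luminescence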
Numbers without * were called inactive.

What do the screens show for `CC12CCC3C(CC=C4CC(O)CCC43C)C1C/C(=C\c1cccc(F)c1)C2=O` (centres undefined)?
CCR6 antagonist: -17; APJ agonist: 5; APJ antagonist: 13; m5-HT2A agonist: 1; CXCR6 block: -1; EBI2 antag: 46*; EBI2 antag conf: 5; EBI2 agonist: 0; bGal counter: -8

What do the screens show for `CCC(C)OC(=O)c1c(N)n(Cc2cccs2)c2nc3ccccc3nc12` (centres undefined)?
CCR6 antagonist: -27; APJ agonist: -4; APJ antagonist: 17; m5-HT2A agonist: 7; CXCR6 block: 20; EBI2 antag: 44*; EBI2 antag conf: 39; EBI2 agonist: -2; bGal counter: -21

How did FC(F)(F)c1cccc(NC2=NCCCS2)c1 do in these assays?
CCR6 antagonist: -8; APJ agonist: 0; APJ antagonist: 12; m5-HT2A agonist: -2; CXCR6 block: -4; EBI2 antag: -9

Results for CCOc1ccc(CNCCc2ccc3c(c2)OCO3)cc1 ?
CCR6 antagonist: 5; APJ agonist: -1; APJ antagonist: -7; m5-HT2A agonist: 4; CXCR6 block: -9; EBI2 antag: -4

How did CCCCn1c(O)c(C(CC)=NCCCN(C)C)c(=O)[nH]c1=O do in these assays?
CCR6 antagonist: -7; APJ agonist: -3; APJ antagonist: -9; m5-HT2A agonist: 1; CXCR6 block: -2; EBI2 antag: -17

What do the screens show for `O=c1c(C=NCc2cccs2)c(O)n(C2CCCCC2)c(=O)n1C1CCCCC1`?
CCR6 antagonist: 11; APJ agonist: 7; APJ antagonist: 7; m5-HT2A agonist: -1; CXCR6 block: 7; EBI2 antag: 44*; EBI2 antag conf: 2; EBI2 agonist: -1; bGal counter: -10

Results for Fc1ccc(CNCCc2ccc3c(c2)OCO3)cc1 ?
CCR6 antagonist: -8; APJ agonist: -3; APJ antagonist: 20; m5-HT2A agonist: 4; CXCR6 block: 6; EBI2 antag: 16

What do the screens show for `Cc1cccc(OP(N)(N)=O)c1C`?
CCR6 antagonist: 5; APJ agonist: 2; APJ antagonist: -9; m5-HT2A agonist: 0; CXCR6 block: -6; EBI2 antag: -1

What do the screens show for `COc1ccc(OCC(=O)N2CCN(C3CCC(c4ccccc4)CC3)CC2)cc1` (centres undefined)?
CCR6 antagonist: 6; APJ agonist: -3; APJ antagonist: 17; m5-HT2A agonist: -10; CXCR6 block: 6; EBI2 antag: 85*; EBI2 antag conf: 63*; EBI2 agonist: 0; bGal counter: -11

How did O=C(COc1ccc2ccccc2c1)N1CCN(C2CCN(Cc3ccccc3)CC2)CC1 do in these assays?
CCR6 antagonist: -4; APJ agonist: -3; APJ antagonist: 8; m5-HT2A agonist: 0; CXCR6 block: 0; EBI2 antag: 43

What do the screens show for `O=C(COc1ccc(Cl)cc1)N1CCN(C/C=C/c2ccccc2)CC1`?
CCR6 antagonist: 6; APJ agonist: 1; APJ antagonist: -20; m5-HT2A agonist: -2; CXCR6 block: 1; EBI2 antag: 96*; EBI2 antag conf: 86*; EBI2 agonist: 1; bGal counter: -13

How did O=C(Cc1c(-c2ccccc2)nc2ccc(Br)cn12)N1CCCC1 do in these assays?
m5-HT2A agonist: -1; CXCR6 block: -3; EBI2 antag: -12

Results for COc1ccc(-n2c(O)c(C(C)=NC3CC3)c(=O)[nH]c2=O)cc1 ?
CCR6 antagonist: 10; APJ agonist: -2; APJ antagonist: 29; m5-HT2A agonist: -3; CXCR6 block: 6; EBI2 antag: -10

Results for O=C(COc1ccc(Br)cc1)N1CCN(Cc2ccncc2)CC1 ?
CCR6 antagonist: 11; m5-HT2A agonist: 1; CXCR6 block: 5; EBI2 antag: 68*; EBI2 antag conf: 54*; EBI2 agonist: -2; bGal counter: -12

What do the screens show for `COC(=O)C1=C(c2ccc(Cl)c(C(F)(F)F)c2)C[C@@H]2CC[C@H]1N2C(=O)NCCOc1ccc(OC)cc1`?
CCR6 antagonist: 24; APJ agonist: -2; APJ antagonist: 2; m5-HT2A agonist: -5; CXCR6 block: 6; EBI2 antag: 44*; EBI2 antag conf: 24; EBI2 agonist: -2; bGal counter: -3

How did CCOc1ccc(CN2CCN(C(=O)Cc3ccccc3)CC2)cc1 do in these assays?
CCR6 antagonist: -6; APJ agonist: -1; APJ antagonist: 11; m5-HT2A agonist: -1; CXCR6 block: 1; EBI2 antag: 1

What do the screens show for `O=C(Cc1c[nH]c2ccccc12)NNCc1ccc(N(CCCl)CCCl)cc1`?
CCR6 antagonist: 10; m5-HT2A agonist: -7; CXCR6 block: 4; EBI2 antag: 16

What do the screens show for `CN1CCN(C(=O)COc2ccc3ccccc3c2)CC1`?
CCR6 antagonist: 13; APJ agonist: 1; APJ antagonist: 28; m5-HT2A agonist: 0; CXCR6 block: 0; EBI2 antag: 53*; EBI2 antag conf: 31; EBI2 agonist: -1; bGal counter: -7

Results for COc1ccc(N=Cc2c(O)n(CC3CCCO3)c(=O)[nH]c2=O)cc1 (centres undefined) ?
CCR6 antagonist: -4; APJ agonist: -2; APJ antagonist: -3; m5-HT2A agonist: 1; CXCR6 block: -4; EBI2 antag: 55*; EBI2 antag conf: 50; EBI2 agonist: 0; bGal counter: 3

How did COc1ccc(CCNCc2ccccc2F)cc1 do in these assays?
CCR6 antagonist: 13; APJ agonist: -3; APJ antagonist: 7; m5-HT2A agonist: 1; CXCR6 block: -3; EBI2 antag: 0

How did O=C(COc1ccccc1)c1cn(Cc2ccccc2)c2ccccc12 do in these assays?
CCR6 antagonist: 20; APJ agonist: -2; APJ antagonist: -5; m5-HT2A agonist: -4; CXCR6 block: 0; EBI2 antag: 46*; EBI2 antag conf: 26; EBI2 agonist: -1; bGal counter: -14
